Laboratory results reported in ChEMBL document CHEMBL4190361, “Discovery of New Selenoureido Analogues of 4-(4-Fluorophenylureido)benzenesulfonamide as Carbonic Anhydrase Inhibitors” (ACS Med Chem Lett, 2017).
Active and inactive are the calls of the source. No cut-off for these calls is given here.

Columns and labels:
[1] = target: Carbonic anhydrase 9 (Homo sapiens, UniProt Q16790)
[2] = Gpx-like activity of the compound assessed as GSH-mediated H2O2 reduction by measuring NADPH consumption measured within 100 secs by UV spectroscopic analysis; assay type: functional
Summary of the method: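 NADPH-coupled GPx assay with GSH as substrate and H2O2 as oxidant, with glutathione reductase. Initial conditions: NADPH 0.6 mM, GSH 2.0 mM, H2O2 5 mM, GR 8 units/mL, catalyst 0.2 mM, pH 7.4 phosphate buffer, room temperature. Read-out is the absorbance decrease at 340 nm from NADPH consumption. Mean ± SD of three experiments.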

[3] = Gpx-like activity of the compound assessed as H2O2 reduction by measuring DTT oxidation measured within 35 mins by 1H-NMR analysis; assay type: functional
Summary of the method: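 Oxidation of reduced DTT followed by 1H NMR, with DTTred and DTTox populations taken from signal integration. Catalyst loading 10%. Control run without catalyst, with (PhSe)2 as a standard comparator. T50 is the time to halve the initial DTTred. Mean ± SD of three separate experiments.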

[4] = tested on: PC-3; assay: Cytotoxicity against human PC3 cells assessed as reduction in cell viability at 300 uM after 48 hrs under normoxic condition by MTT assay; assay type: functional, cell-based
Summary of the method: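 PC3 human prostate cancer cells seeded at 1 × 10^4/well and exposed for 48 h under normoxia (20% O2). The same run also used hypoxia (0.1% O2). Compounds tested at 30, 100 and 300 μM. Viability is expressed relative to untreated control set at 100%. Mean ± SEM of three experiments.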

[5] = tested on: HT-29; assay: Cytotoxicity against human HT-29 cells assessed as reduction in cell viability at 30 to 300 uM after 48 hrs under normoxic condition by MTT assay; assay type: functional, cell-based
Summary of the method: (§1)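 Cells plated at 1 × 10^4/well and exposed to test agents at 30, 100 and 300 μM for 48 h, in normoxia (20% O2) or hypoxia (0.1% O2). Viability is expressed relative to untreated control set at 100%, as mean ± SEM of three experiments.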

[6] = tested on: MDA-MB-231; assay: Cytotoxicity against human MDA-MB-231 cells assessed as reduction in cell viability at 30 uM after 48 hrs under normoxic condition by MTT assay; assay type: functional, cell-based
Summary of the method: as §1

[7] = tested on: HT-29; assay: Cytotoxicity against human HT-29 cells assessed as reduction in cell viability at 30 to 300 uM after 48 hrs under hypoxic condition by MTT assay; assay type: functional, cell-based
Summary of the method: as §1

[8] = tested on: MDA-MB-231; assay: Cytotoxicity against human MDA-MB-231 cells assessed as reduction in cell viability at 30 to 100 uM after 48 hrs under normoxic condition by MTT assay; assay type: functional, cell-based
Summary of the method: as §1

[9] = tested on: MDA-MB-231; assay: Cytotoxicity against human MDA-MB-231 cells assessed as reduction in cell viability at 30 to 100 uM after 48 hrs under hypoxic condition by MTT assay; assay type: functional, cell-based
Summary of the method: as §1

[10] = tested on: PC-3; assay: Cytotoxicity against human PC3 cells assessed as reduction in cell viability at 30 to 300 uM after 48 hrs under hypoxic condition by MTT assay; assay type: functional, cell-based
Summary of the method: as §1

[11] = tested on: MDA-MB-231; assay: Cytotoxicity against human MDA-MB-231 cells assessed as reduction in cell viability at 300 uM after 48 hrs under hypoxic condition by MTT assay; assay type: functional, cell-based
Summary of the method: as §1

[12] = tested on: MDA-MB-231; assay: Cytotoxicity against human MDA-MB-231 cells assessed as reduction in cell viability at 300 uM after 48 hrs under normoxic condition by MTT assay; assay type: functional, cell-based
Summary of the method: as §1

[13] = tested on: PC-3; assay: Cytotoxicity against human PC3 cells assessed as reduction in cell viability at 30 to 300 uM after 48 hrs under normoxic condition by MTT assay; assay type: functional, cell-based
Summary of the method: as §1

NS(=O)(=O)c1ccc(NC(=[Se])Nc2ccccc2Cl)cc1
Ki [1]: 3.9 nM

COc1ccccc1NC(=[Se])NCCc1ccc(S(N)(=O)=O)cc1
Ki [1]: 3.1 nM

NS(=O)(=O)c1ccc(CCNC(=[Se])Nc2ccccc2)cc1
Ki [1]: 5.3 nM

NS(=O)(=O)c1ccc(CCNC(=[Se])Nc2ccc(Br)cc2)cc1
Ki [1]: 4.8 nM

NS(=O)(=O)c1ccc(CCNC(=[Se])Nc2ccc3ccccc3c2)cc1
Ki [1]: 93.1 nM

NS(=O)(=O)c1ccc(NC(=S)Nc2ccc(F)cc2)cc1
Ki [1]: 32.1 nM
Activity [2]: inactive
Activity [3]: inactive

NS(=O)(=O)c1ccc(NC(=[Se])Nc2cccc(C(F)(F)F)c2)cc1
Ki [1]: 15.9 nM

NS(=O)(=O)c1ccc(NC(=[Se])Nc2ccccc2F)cc1
Ki [1]: 5.8 nM

NS(=O)(=O)c1ccc(NC(=[Se])Nc2ccccc2)cc1
Ki [1]: 78.9 nM

NS(=O)(=O)c1ccc(NC(=O)Nc2ccc(F)cc2)cc1
Activity [4]: Active
Activity [2]: inactive
Activity [5]: Active
Activity [3]: inactive
Activity [6]: Active
Activity [7]: Active

NS(=O)(=O)c1ccc(CCNC(=[Se])Nc2ccccc2F)cc1
Ki [1]: 8.7 nM
Activity [8]: inactive
Activity [9]: inactive
Activity [10]: Active
Activity [11]: Active
Activity [12]: Active
Activity [13]: Active
Activity [5]: inactive
Activity [7]: inactive

NS(=O)(=O)c1ccc(CCNC(=[Se])Nc2ccc(I)cc2)cc1
Ki [1]: 54.9 nM
Activity [8]: inactive
Activity [9]: inactive
Activity [10]: inactive
Activity [11]: inactive
Activity [12]: inactive
Activity [13]: inactive
Activity [5]: inactive
Activity [7]: inactive

NS(=O)(=O)c1ccc(NC(=[Se])Nc2ccc(F)cc2)cc1
Ki [1]: 63 nM
Activity [10]: Active
Activity [2]: Active
Activity [13]: Active
Activity [5]: inactive
Activity [3]: Active
Activity [6]: Active
Activity [7]: inactive

NS(=O)(=O)c1cccc(NC(=[Se])Nc2ccccc2)c1
Ki [1]: 330 nM

NS(=O)(=O)c1ccc(CCNC(=[Se])Nc2cccc(C(F)(F)F)c2)cc1
Ki [1]: 5.8 nM

NS(=O)(=O)c1cccc(NC(=[Se])Nc2ccc(F)cc2)c1
Ki [1]: 97.8 nM

NS(=O)(=O)c1ccc(CCNC(=[Se])Nc2ccccc2Cl)cc1
Ki [1]: 4.8 nM
